Experimental data of several laboratories.
Lines come from different studies, so protocols differ.

SMILES | assay | system | setting | endpoint | value
O=c1c2ccc(Oc3cccc(OC(F)(F)F)c3)cc2[nH]c2cc(Cl)cc(F)c12 | metabolic stability | mouse, liver microsomes | 1 µM, pH 7.4 | microsomal CLint | 24.3 µL/min/mg
CC(C)n1ncc2c(C(=O)NC(C)(C)CN)cc(C3CC3)nc21 | metabolic stability | mouse, liver microsomes |  | scaled CLint | 75.6 mL/min/kg
CCCCN(CCCC)CCCOc1ccc2c(=O)c3c([nH]c2c1)CCCC3 | metabolic stability | mouse, liver microsomes | 1 µM, pH 7.4 | microsomal CLint | 36.2 µL/min/mg
CCC(F)(F)c1cc(N2C(=O)NC(C)(C)C2=O)ccc1F | metabolic stability | mouse, liver microsomes |  | microsomal CLint | 7 µL/min/mg
CNS(=O)(=O)c1ccc(Nc2ncc(C(F)(F)F)c([C@H]3CC[C@@](C)(O)CC3)n2)c(C)c1 |  | rat, plasma | intravenous, 2 mg/kg | Vd | 1 L/kg
O=c1c2c([nH]c3ccc(F)c(Oc4ccc(OC(F)(F)F)cc4)c13)CCCC2 | metabolic stability | mouse, liver microsomes | 1 µM, pH 7.4 | microsomal CLint | 49 µL/min/mg
Cc1cc(S(=O)(=O)NC2CC(N3CCN(CC4CCN(c5ccc(NC6CCC(=O)NC6=O)cc5C)CC4)CC3)C2)ccc1Nc1ncc(C(F)(F)F)c(N2CCC[C@](C)(O)C2)n1 (some centres unmarked) |  | rat, plasma | intravenous, 2 mg/kg | Vd | 9 L/kg
CC(C)n1ncc2c(C(=O)NCC3(F)CNC3)cc(C3CC3)nc21 | metabolic stability | mouse, liver microsomes |  | scaled CLint | 78.2 mL/min/kg
O=c1c2ccc(OCc3ccc(C(F)(F)F)cc3)cc2[nH]c2cc(Cl)cc(F)c12 | metabolic stability | mouse, liver microsomes | 1 µM, pH 7.4 | microsomal CLint | 6.76 µL/min/mg
CNS(=O)(=O)c1ccc(Nc2ncc3cc(Cl)c(=O)n(C4CCCC4)c3n2)c(C)c1 |  | rat, plasma | intravenous, 2 mg/kg | Vd | 4 L/kg
CC1(C)NC(=O)N(c2ccc(F)c(S(C)(=O)=O)c2)C1=O | metabolic stability | mouse, liver microsomes |  | microsomal CLint | < 7 µL/min/mg
CC(C)n1ncc2c(C(=O)NCC(C)(C)N(C)C)cc(C3CC3)nc21 | metabolic stability | mouse, liver microsomes |  | scaled CLint | 120 mL/min/kg
CNS(=O)(=O)c1ccc(Nc2ncc(C(F)(F)F)c(N3CCC(C)(O)CC3)n2)c(C)c1 |  | rat, plasma | intravenous, 2 mg/kg | Vd | 3 L/kg
C[C@H]1Oc2cc(cnc2N)-c2c(nn(C)c2C#N)CN(C)C(=O)c2ccc(F)cc21 |  | male Sprague-Dawley rat, plasma | oral, 10 mg/kg, single dose | Vd/F | 37 L/kg
